Data reported in ChEMBL document CHEMBL1130999, “GPIIb/IIIa integrin antagonists with the new conformational restriction unit, trisubstituted beta-amino acid derivatives, and a substituted benzamidine structure” (J Med Chem, 1998).

Experiments:
[1] = Elimination T1/2 in Guinea pig (IV dose); conditions: in vivo, read-out: T1/2 beta
Homo sapiens = species on record: Homo sapiens; assay: Inhibition of collagen-induced platelet aggregation in human platelet-rich plasma; assay type: functional
How it was run: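 Human citrated PRP (160g, 15 min, room temperature) with platelet-poor plasma as reference. Samples at various concentrations were added at 37 °C 1 min before 5 µg/mL collagen. Aggregation was read as the increase in light transmission. Percent inhibition of aggregation rate versus control gave IC50 from dose-inhibition curves. Values are means ± SEM of three experiments; GRGDS peptide served as reference.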

[2] = target: Integrin alpha-IIb/beta-3 (Homo sapiens, UniProt P05106+P08514); assay: Binding affinity to human fibrinogen receptor; assay type: protein-complex assay
Sequence of Integrin alpha-IIb/beta-3 (P05106 27-788 limits assumed): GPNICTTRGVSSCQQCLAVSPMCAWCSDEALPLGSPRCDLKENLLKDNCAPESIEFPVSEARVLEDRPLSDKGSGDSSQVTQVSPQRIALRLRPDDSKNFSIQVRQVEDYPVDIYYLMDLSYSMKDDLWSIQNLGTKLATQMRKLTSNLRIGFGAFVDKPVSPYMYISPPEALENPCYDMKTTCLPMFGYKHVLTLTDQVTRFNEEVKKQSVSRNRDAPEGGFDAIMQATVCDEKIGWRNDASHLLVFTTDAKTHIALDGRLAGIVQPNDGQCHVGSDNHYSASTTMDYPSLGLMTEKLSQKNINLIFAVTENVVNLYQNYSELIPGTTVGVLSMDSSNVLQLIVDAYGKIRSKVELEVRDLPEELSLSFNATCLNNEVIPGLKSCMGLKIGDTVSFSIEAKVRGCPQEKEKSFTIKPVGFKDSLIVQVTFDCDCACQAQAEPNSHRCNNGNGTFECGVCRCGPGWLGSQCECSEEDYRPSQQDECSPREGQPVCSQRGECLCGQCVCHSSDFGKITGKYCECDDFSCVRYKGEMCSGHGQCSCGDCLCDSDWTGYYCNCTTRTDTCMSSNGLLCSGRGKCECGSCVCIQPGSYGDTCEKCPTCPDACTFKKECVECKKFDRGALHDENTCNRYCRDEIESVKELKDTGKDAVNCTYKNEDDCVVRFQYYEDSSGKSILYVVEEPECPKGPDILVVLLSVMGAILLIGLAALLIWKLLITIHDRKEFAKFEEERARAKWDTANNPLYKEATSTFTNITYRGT
Sequence of Integrin alpha-IIb/beta-3 (P08514 32-887 limits assumed): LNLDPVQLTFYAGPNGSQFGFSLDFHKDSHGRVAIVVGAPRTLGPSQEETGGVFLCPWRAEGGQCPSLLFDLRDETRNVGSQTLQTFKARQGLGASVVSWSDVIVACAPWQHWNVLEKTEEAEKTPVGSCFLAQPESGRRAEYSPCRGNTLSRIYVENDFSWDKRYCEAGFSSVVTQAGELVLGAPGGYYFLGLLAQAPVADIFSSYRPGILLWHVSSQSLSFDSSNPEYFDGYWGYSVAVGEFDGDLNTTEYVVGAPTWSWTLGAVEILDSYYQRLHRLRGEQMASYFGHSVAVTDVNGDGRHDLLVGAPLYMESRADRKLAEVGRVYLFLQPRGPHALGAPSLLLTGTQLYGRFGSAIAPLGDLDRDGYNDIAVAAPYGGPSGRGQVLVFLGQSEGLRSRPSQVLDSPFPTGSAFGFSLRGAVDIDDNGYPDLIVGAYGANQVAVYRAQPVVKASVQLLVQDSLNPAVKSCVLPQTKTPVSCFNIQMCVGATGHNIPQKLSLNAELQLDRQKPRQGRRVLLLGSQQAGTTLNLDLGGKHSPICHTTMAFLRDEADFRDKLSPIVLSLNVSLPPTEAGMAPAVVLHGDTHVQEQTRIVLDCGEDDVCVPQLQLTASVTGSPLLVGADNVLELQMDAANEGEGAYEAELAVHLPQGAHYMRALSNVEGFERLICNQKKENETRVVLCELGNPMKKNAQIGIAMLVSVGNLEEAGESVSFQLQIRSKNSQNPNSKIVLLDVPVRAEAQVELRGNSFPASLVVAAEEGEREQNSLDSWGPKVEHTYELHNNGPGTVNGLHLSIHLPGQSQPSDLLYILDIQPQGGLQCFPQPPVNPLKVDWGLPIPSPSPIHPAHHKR
Sequence of Integrin alpha-IIb/beta-3 (P08514 891-1039 limits assumed): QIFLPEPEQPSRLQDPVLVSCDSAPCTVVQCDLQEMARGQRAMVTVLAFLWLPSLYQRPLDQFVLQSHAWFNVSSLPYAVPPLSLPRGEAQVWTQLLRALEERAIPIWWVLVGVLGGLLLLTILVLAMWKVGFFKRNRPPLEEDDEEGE
How it was run: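 Competitive solid-phase ELISA. Plates were coated with 5 µg/mL human GPIIb/IIIa overnight at 4 °C and blocked 3 h at room temperature with 35 mg/mL BSA in 50 mM Tris, 100 mM NaCl, 2 mM CaCl₂, 0.02% NaN₃, pH 7.4. Human fibrinogen solution (30 µg/mL as added) plus inhibitor was incubated 3 h at room temperature. Bound fibrinogen was detected with alkaline phosphatase-conjugated anti-human fibrinogen antibody.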

[3] = Elimination T1/2 in Guinea pig (IV dose); conditions: in vivo
Tmax in rat (PO dose) = conditions: in vivo
[4] = Cmax in rat (PO dose); assay type: ADME, organism-based; set-up: route oral; conditions: in vivo
How it was run: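 Male Sprague-Dawley rats (190-210 g) were fasted overnight with water available. Dosing was 10 mg/kg po as a suspension in 2% arabic gum. Jugular vein blood was drawn at 30, 60 and 120 min, and active-form plasma levels were measured by HPLC. Cmax is the highest of these three time points.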

half-life [1] [h] | IC50 (Homo sapiens) [µM] | IC50 [2] [µM] | half-life [3] [h] | Tmax (Tmax in rat (PO dose)) [h] | Cmax [4] [ng/mL] | SMILES
0.883 | 0.082 | 0.0053 |  |  |  | CC(NC(=O)c1ccc(C(=N)N)cc1)C(C)(C)C(=O)N1CCC(CC(=O)O)CC1 (stereo not given)
1.2 | 0.66 | 0.0347 |  |  |  | CC(C)(C(=O)N1CCC(CC(=O)O)CC1)C(NC(=O)c1ccc(C(=N)N)cc1)c1ccc(Cl)cc1 (stereo not given)
1.4 | 0.076 | 0.0043 |  |  |  | CC(NC(=O)c1ccc(C(=N)N)cc1F)C(C)(C)C(=O)N1CCC(CC(=O)O)CC1 (stereo not given)
0.8 | 0.15 | 0.0086 |  |  |  | CC(C)C(NC(=O)c1ccc(C(=N)N)cc1)C(C)(C)C(=O)N1CCC(CC(=O)O)CC1 (stereo not given)
 | 0.23 | 0.0253 | 0.533 |  |  | CC(C)(C(=O)N1CCC(CC(=O)O)CC1)C(NC(=O)c1ccc(C(=N)N)cc1)c1ccccc1 (stereo not given)
1.48 | 0.062 | 0.0027 |  |  |  | CCC(NC(=O)c1ccc(C(=N)N)cc1F)C(C)(C)C(=O)N1CCC(CC(=O)O)CC1 (stereo not given)
1.3 | 0.081 | 0.0057 |  |  |  | CCCCC(NC(=O)c1ccc(C(=N)N)cc1F)C(C)(C)C(=O)N1CCC(CC(=O)O)CC1 (stereo not given)
0.517 | 0.16 | 0.0223 |  |  |  | CCCCCC(NC(=O)c1ccc(C(=N)N)cc1)C(C)(C)C(=O)N1CCC(CC(=O)O)CC1 (stereo not given)
1.08 | 0.076 | 0.0026 |  |  |  | CC(C)(C(=O)N1CCC(CC(=O)O)CC1)C(NC(=O)c1ccc(C(=N)N)cc1)c1cccc(O)c1 (stereo not given)
0.917 | 0.081 | 0.0027 |  |  |  | CC(C)CC(NC(=O)c1ccc(C(=N)N)cc1)C(C)(C)C(=O)N1CCC(CC(=O)O)CC1 (stereo not given)
1.77 | 0.072 | 0.0054 |  | 2 | 392 | CCOC(=O)CC1CCN(C(=O)C(C)(C)C(CC)NC(=O)c2ccc(C(=N)N3CCN(C)CC3)cc2F)CC1 (stereo not given)
1.5 | 1.4 | 0.363 |  |  |  | C#CCN(C(=O)c1ccc(C(=N)N)cc1)C(CCCC)C(C)(C)C(=O)N1CCC(CC(=O)O)CC1 (stereo not given)
1.03 | 0.082 | 0.0038 |  |  |  | CCCCC(NC(=O)c1ccc(C(=N)N)cc1)C(C)(C)C(=O)N1CCC(CC(=O)O)CC1 (stereo not given)
3.5 | 0.048 | 0.0058 |  | 1 | 290 | CCOC(=O)CC1CCN(C(=O)C(C)(C)C(CC)NC(=O)c2ccc(C(=N)N3CCC(O)CC3)cc2F)CC1 (stereo not given)
1.42 | 0.3 | 0.0213 |  |  |  | CN(C(=O)c1ccc(C(=N)N)cc1)C(c1ccccc1)C(C)(C)C(=O)N1CCC(CC(=O)O)CC1 (stereo not given)
2.5 | 0.25 | 0.0313 |  |  |  | CC(C)(C(=O)N1CCC(CC(=O)O)CC1)C(NC(=O)c1ccc(C(=N)N)cc1)c1cccc(Cl)c1 (stereo not given)
0.9 | 0.082 | 0.0051 |  |  |  | CCCC(NC(=O)c1ccc(C(=N)N)cc1)C(C)(C)C(=O)N1CCC(CC(=O)O)CC1 (stereo not given)
1.48 | 0.062 | 0.0027 |  | 0.5 | 90 | CCOC(=O)CC1CCN(C(=O)C(C)(C)C(CC)NC(=O)c2ccc(C(=N)N)cc2F)CC1 (stereo not given)
2.07 | 0.089 | 0.007 |  | 1 | 194 | CCOC(=O)CC1CCN(C(=O)C(C)(C)C(CC)NC(=O)c2ccc(C(=N)N3CCCC3)cc2F)CC1 (stereo not given)
0.85 | 0.38 | 0.021 |  |  |  | CC(C)(C(=O)N1CCC(CC(=O)O)CC1)C(NC(=O)c1ccc(C(=N)N)cc1)c1ccc2ccccc2c1 (stereo not given)
0.933 | 0.17 | 0.013 |  |  |  | C/C=C/C(NC(=O)c1ccc(C(=N)N)cc1)C(C)(C)C(=O)N1CCC(CC(=O)O)CC1 (stereo not given)
1.25 | 0.37 | 0.0273 |  |  |  | CC(C)(C(=O)N1CCC(CC(=O)O)CC1)C(NC(=O)c1ccc(C(=N)N)cc1Cl)c1ccccc1 (stereo not given)
0.417 | 0.079 | 0.0056 |  | 1 | 232 | CCOC(=O)CC1CCN(C(=O)C(C)(C)C(CC)NC(=O)c2ccc(C(=N)N3CCN(c4ccc(F)cc4)CC3)cc2F)CC1 (stereo not given)
1.83 | 0.045 | 0.0023 |  | 0.5 | 1210 | CCOC(=O)CC1CCN(C(=O)C(C)(C)C(CC)NC(=O)c2ccc(C(=N)N3CCSC3)cc2F)CC1 (stereo not given)
0.767 | 0.16 | 0.0473 |  |  |  | CC(C)(C(=O)N1CCC(CC(=O)O)CC1)C(CCc1ccccc1)NC(=O)c1ccc(C(=N)N)cc1 (stereo not given)
 |  | 0.125 |  |  |  | CC(C)(CNC(=O)c1ccc(C(=N)N)cc1)C(=O)N1CCC(CC(=O)O)CC1
1.3 | 0.085 |  |  |  |  | CCC(NC(=O)c1ccc(C(=N)N)cc1)C(C)(C)C(=O)N1CCC(CC(=O)O)CC1 (stereo not given)
4.62 | 0.16 | 0.004 |  | 0.5 | 922 | CCOC(=O)CC1CCN(C(=O)C(C)(C)C(CC)NC(=O)c2ccc(C(=N)N3CCOCC3)cc2F)CC1 (stereo not given)
 | 0.31 | 0.036 |  |  |  | CC(C)(/C=C/C(=O)c1ccc(C(=N)N)cc1)C(=O)N1CCC(CC(=O)O)CC1
1.05 | 0.22 | 0.0237 |  |  |  | CC(C)(C(=O)N1CCC(CC(=O)O)CC1)C(NC(=O)c1ccc(C(=N)N)cc1)c1ccc(O)cc1 (stereo not given)
